Data on seven compounds can be found in ChEMBL document CHEMBL1138555, “N-acylated and N,N'-diacylated imidazolidine-2-thione derivatives and N,N'-diacylated tetrahydropyrimidine-2(1H)-thione analogues: synthesis and antiproliferative activity” (Eur J Med Chem, 2009).

The subject of the experiment is Human immunodeficiency virus 1. Put plainly: Antiviral activity against HIV1 in human MT4 cells assessed as prevention of virus-induced cytopathogenicity. The experiment is classed as functional, organism-based. In short, it runs like this: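 MT-4 cells, 1 × 10⁴ per well, with serial compound dilutions from a 100 mM DMSO stock. Infected with HIV-1 at 100 CCID50. Four-day incubation at 37 °C, then viable cells measured by MTT. Read-out is inhibition of virus-induced cytopathogenicity, assessed at non-cytotoxic concentrations.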

Structures are written as SMILES. Active and inactive are the calls of the source. No cut-off for these calls is given here.

For `N#C/C(=C\N1CCNC1=S)C(=O)c1ccccc1`, the outcome was inactive.
As to `N#C/C(=C\N1CCNC1=S)C(=O)Nc1ccc(Cl)cc1`, the result was inactive.
For the compound `COC(=O)/C(C#N)=C/N1CCNC1=S`, the outcome was inactive.
In the case of `CCOC(=O)/C(=C/N1CCNC1=S)C(=O)c1ccccc1` it was “inactive”; in that of `COC(=O)/C(=C\N1CCNC1=S)C(C)=O`, “inactive”; in that of `CC(C)(C)C(=O)/C(C#N)=C/N1CCNC1=S`, “inactive”.
With `N#C/C(=C\N1CCNC1=S)C(N)=O` the entry was “inactive”.
